Test results reported in ChEMBL document CHEMBL1156117, “Anti-trypanosomatid benzofuroxans and deoxygenated analogues: synthesis using polymer-supported triphenylphosphine, biological evaluation and mechanism of action studies” (Eur J Med Chem, 2009).
Calls of active or inactive are those of the source. The calls are words filed in the database; no cut-off is given here.

What was measured:
[1] = test system: Trypanosoma cruzi; test: Antitrypanosomal activity against Trypanosoma cruzi epimastigotes; format: functional, organism-based
[2] = Selectivity index, ratio of IC50 for mouse J774 macrophages to IC50 for Trypanosoma cruzi Tulahuen 2 epimastigotes
[3] = test system: Trypanosoma cruzi; test: Inhibition of Trypanosoma cruzi Y mitochondrial dehydrogenase at 20 uM after 120 mins by MTT assay relative to control
How it was run: (§1)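 10⁶ parasites/well (T. cruzi Tulahuen 2 or Y epimastigotes, or L. braziliensis LTB300 promastigotes) in 500 µL medium with 20 µM compound, at 28 °C for up to 240 min; untreated duplicate wells served as time-matched controls. MTT (5 mg/mL stock in PBS) added for 2 h, stopped with acidic isopropanol, A570 read. Activity expressed as % of untreated parasites.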

[4] = test system: Leishmania braziliensis; test: Antileishmanial activity against Leishmania braziliensis MHOM/BR/00/LTB300 promastigotes assessed as parasite viability after 5 days by MTT assay; format: functional, organism-based; details: MHOM/BR/00/LTB300, 120 h
How it was run: (§2)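 Promastigotes (L. braziliensis, L. pifanoi) grown at 28 °C in axenic RPMI with 5% FBS. T. cruzi CL Brener epimastigotes grown in BHI-tryptose with 5% foetal serum. 24-well plates, 1 mL/well, seeded from exponential-phase culture. Compounds in DMSO, added at several concentrations (0.5–50.0) and kept 5 days. Then MTT 0.4 mg/mL for 3 h at 37 °C. Formazan dissolved in DMSO, OD595 read. Triplicate per concentration, six growth controls. Cytotoxicity % calculated against growth and medium blanks, IC50 derived.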

[5] = test system: Leishmania braziliensis; test: Inhibition of Leishmania braziliensis MHOM/BR/00/LTB300 promastigotes mitochondrial dehydrogenase at 20 uM by MTT assay relative to control; details: TDE = time-dependent effect; how it was run: as §1
[6] = test system: J774; test: Cytotoxicity against mouse J774 macrophages after 48 hrs by MTT assay; format: cell-based
How it was run: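 Exposed to compounds (1.0–400.0) for 48 h, washed with PBS, then MTT 0.4 mg/mL for 3 h. Formazan dissolved in DMSO, OD595 read. Triplicate per concentration, six growth controls. % cytotoxicity calculated against blanks.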

[7] = test system: Trypanosoma cruzi; test: Antitrypanosomal activity against Trypanosoma cruzi Tulahuen 2 epimastigotes assessed as parasite growth inhibition after 5 days; format: functional, organism-based
How it was run: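 Tulahuen 2 epimastigotes grown at 28 °C in BHI-tryptose with 5% foetal calf serum. Late-log cells seeded at 3×10⁶/mL in 24-well plates with compound from DMSO stock (final DMSO ≤0.8%; control 0.8% DMSO). A610 read at day 0 and day 5. Growth inhibition calculated from the corrected absorbance ratio to control; IC50 is the concentration giving 50% of the control ratio.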

[8] = test system: Trypanosoma cruzi; test: Antitrypanosomal activity against Trypanosoma cruzi CL Brener epimastigotes assessed as parasite viability after 5 days by MTT assay; format: functional, organism-based; details: 120 h; how it was run: as §2
[9] = test system: Leishmania pifanoi; test: Antileishmanial activity against Leishmania pifanoi MHOM/VE/57/LV135 promastigotes assessed as parasite viability at 5 uM after 5 days by MTT assay; format: functional; details: MHOM/VE/57/LV135, 120 h, read-out: GI
How it was run: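 L. pifanoi LV135 promastigotes grown at 28 °C in axenic RPMI with 5% FBS. Tested at a single concentration of 5.0 over 5 days. MTT 0.4 mg/mL for 3 h at 37 °C, formazan dissolved in DMSO, OD595 read. Percent growth inhibition reported versus untreated growth controls, with medium blanks subtracted.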

[10] = test system: Leishmania pifanoi; test: Antileishmanial activity against Leishmania pifanoi MHOM/VE/57/LV135 promastigotes assessed as parasite viability after 5 days by MTT assay; format: functional, organism-based; details: MHOM/VE/57/LV135, 120 h; how it was run: as §2
[11] = test system: Trypanosoma cruzi; test: Induction of free radical production Trypanosoma cruzi microsomal fraction at 1 mM using DMPO and FXN spin trapping by ESR spectroscopic analysis; format: functional; details: Microsome
How it was run: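 T. cruzi microsomal fraction at 4 mg protein/mL, in 20 mM phosphate buffer pH 7.4 with 1 mM NADPH, 1 mM EDTA and 100 mM DMPO or FXN spin trap. Compound added at 1 mM final, dissolved in spectroscopy-grade DMF. Radical adducts detected by ESR.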

[12] = biological target: Cruzipain (Trypanosoma cruzi) (UniProt P25779); test: Inhibition of Trypanosoma cruzi cruzipain at 50 uM
[13] = biological target: Cruzipain (Trypanosoma cruzi) (UniProt P25779); test: Inhibition of Trypanosoma cruzi cruzipain at 100 uM
[14] = biological target: Cruzipain (Trypanosoma cruzi) (UniProt P25779); test: Inhibition of Trypanosoma cruzi cruzipain at 25 uM
[15] = test system: Trypanosoma cruzi; test: Inhibition of Trypanosoma cruzi Tulahuen 2 mitochondrial dehydrogenase at 20 uM after 120 mins by MTT assay relative to control; how it was run: as §1
[16] = test system: Leishmania braziliensis; test: Ratio of compound IC50 to Miltefosine IC50 for Leishmania braziliensis MHOM/BR/00/LTB300 promastigotes; format: functional
[17] = Trypanosoma cruzi, Tulahuen 2, 120 h

Chain of Cruzipain (Trypanosoma cruzi) (P25779 123-467 limits assumed): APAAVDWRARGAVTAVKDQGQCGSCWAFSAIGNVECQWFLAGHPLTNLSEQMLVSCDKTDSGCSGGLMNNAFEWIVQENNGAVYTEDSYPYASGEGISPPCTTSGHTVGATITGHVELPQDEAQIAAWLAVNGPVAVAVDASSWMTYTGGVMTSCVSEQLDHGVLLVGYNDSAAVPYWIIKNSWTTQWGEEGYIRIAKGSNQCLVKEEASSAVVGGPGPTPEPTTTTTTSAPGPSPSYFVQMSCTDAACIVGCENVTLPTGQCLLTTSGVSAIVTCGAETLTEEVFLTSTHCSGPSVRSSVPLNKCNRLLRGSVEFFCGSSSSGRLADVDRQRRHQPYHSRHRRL

IC50 [7, 17] | IC50 [8] | SMILES | Selectivity Index [2] | IC50 ([6]; Mus musculus, J774, 48 h) | other results
– | – | [O-][n+]1onc2ccc(/C=C\[S+]([O-])c3ccccc3)cc21 (stereo unspecified) | 20 | 14 µM | IC50 [1]: 0.7 µM; inhibition [3]: 25%; IC50 [4]: 4.6 µM; Activity [5]: tde
4.8 µM | 4.8 µM | O=S(=O)(/C=C/c1ccc2no[n+]([O-])c2c1)c1ccc(Cl)cc1 | – | – | –
– | – | CCCCCCCCCCCCCCCCOP(=O)([O-])OCC[N+](C)(C)C [MILTEFOSINE] | – | – | inhibition of growth at 5 µM [9]: 85.5%; IC50 [4]: 9 µM
– | – | O=S(=O)(/C=C/c1ccc2no[n+]([O-])c2c1)c1ccccc1 (stereo in doubt; 4E) [listing 1 of 2 here] | 10 | – | IC50 [1]: 1.6 µM; IC50 [4]: 21.5 µM; IC50 ([6]; j774): 16 µM
– | – | O=S(=O)(/C=C\c1ccc2no[n+]([O-])c2c1)c1ccccc1 | 10 | 11 µM | IC50 [1]: 1.1 µM; IC50 [4]: 10.8 µM
– | – | [O-][n+]1onc2ccc(/C=C/[S+]([O-])c3ccccc3)cc21 (stereo in doubt; 3E) | 11.5 | – | IC50 [1]: 2.6 µM; IC50 [4]: 31.5 µM; IC50 ([6]; j774): 30 µM
– | – | [O-][n+]1onc2ccc(/C=C/[S+]([O-])c3ccccc3)cc21 (stereo in doubt; 24) | >10 | – | IC50 ([6]; j774): > 400 µM
4.6 µM | 6 µM | Cc1ccc([S+]([O-])/C=C/c2ccc3no[n+]([O-])c3c2)cc1 (stereo unspecified) | – | – | –
1.3 µM | 2.3 µM | O=S(=O)(/C=C\c1ccc2no[n+]([O-])c2c1)c1ccc(Cl)cc1 | – | – | –
– | – | [O-][n+]1onc2ccc(/C=C/Sc3ccccc3)cc21 | – | – | IC50 [10]: 4.3 µM; IC50 [1]: 2.6 µM; IC50 [4]: 1.5 µM
25 µM | – | O=C(/C=C/c1ccc2no[n+]([O-])c2c1)c1ccc(Cl)cc1 | 1.1 | 28 µM | –
5 µM | 5.5 µM | [O-][n+]1onc2ccc(/C=C/Sc3ccc(F)cc3)cc21 | 7 | 35 µM | IC50 [10]: 4.3 µM; Activity [11]: Active; IC50 [4]: 4.3 µM
12 µM | 5.9 µM | [O-][n+]1onc2ccc(/C=C\Sc3ccc(F)cc3)cc21 | – | – | IC50 [10]: 4.5 µM; Activity [11]: Active; IC50 [4]: 1.7 µM
2.7 µM | 2.9 µM | O=S(=O)(/C=C\c1ccc2no[n+]([O-])c2c1)c1ccc(F)cc1 | – | – | Activity [11]: Active; inhibition [12]: 0%; inhibition [13]: 0%; inhibition [14]: 0%
6.7 µM | 8.4 µM | Cc1ccc([S+]([O-])/C=C\c2ccc3no[n+]([O-])c3c2)cc1 (stereo unspecified) | – | – | –
– | – | O=S(=O)(C=Cc1ccc2no[n+]([O-])c2c1)c1ccc(F)cc1 | – | – | inhibition [15]: 17.6%
> 100 µM | – | O=C(/C=C/c1ccc2nonc2c1)c1ccc(Cl)cc1 | <2.5 | 251 µM | –
4.3 µM | 9.6 µM | Cc1ccc(S(=O)(=O)/C=C/c2ccc3no[n+]([O-])c3c2)cc1 | 1.1 | 8 µM | –
5.5 µM | 6.7 µM | [O-][n+]1onc2ccc(/C=C/[S+]([O-])c3ccc(Cl)cc3)cc21 (stereo unspecified) | 4 | 18 µM | –
4.2 µM | 4.1 µM | Cc1ccc(S/C=C\c2ccc3no[n+]([O-])c3c2)cc1 | – | – | –
4.5 µM | 6.2 µM | [O-][n+]1onc2ccc(/C=C/[S+]([O-])c3ccc(F)cc3)cc21 (stereo unspecified) | – | – | –

IC50 [7, 17] | IC50 [8] | SMILES | Selectivity Index [2] | IC50 ([6]; Mus musculus, J774, 48 h) | other results
7.5 µM | 6.3 µM | O=S(=O)(/C=C/c1ccc2no[n+]([O-])c2c1)c1ccc(F)cc1 | – | – | Activity [11]: Active
– | – | [O-][n+]1onc2ccc(/C=C/c3ccccc3)cc21 | – | – | IC50 [1]: 10.7 µM
> 100 µM | – | O=C(/C=C/c1ccc2nonc2c1)c1ccc([N+](=O)[O-])cc1 | <1.3 | 131 µM | –
– | – | [O-][n+]1onc2ccc(/C=C\c3ccccc3)cc21 | – | – | IC50 [1]: 7 µM
1.9 µM | 1 µM | [O-][n+]1onc2ccc(/C=C/Sc3ccc(Cl)cc3)cc21 | – | – | IC50 [10]: 4.6 µM; IC50 [4]: 0.9 µM; Ratio IC50 [16]: 10
2.7 µM | 4.7 µM | [O-][n+]1onc2ccc(/C=C\[S+]([O-])c3ccc(Cl)cc3)cc21 (stereo unspecified) | 6.3 | 10 µM | –
5 µM | – | O=C(/C=C/c1ccc2no[n+]([O-])c2c1)c1ccccc1 | 9.4 | 47 µM | inhibition [15]: 21.8%; inhibition [12]: 0%; inhibition [13]: 0%; inhibition [14]: 0%
2.4 µM | – | O=C(/C=C/c1ccc2no[n+]([O-])c2c1)c1ccc([N+](=O)[O-])cc1 | 13.3 | 32 µM | –
1.9 µM | 4.7 µM | Cc1ccc(S/C=C/c2ccc3no[n+]([O-])c3c2)cc1 | – | – | –
3.6 µM | 5.1 µM | Cc1ccc(S(=O)(=O)/C=C\c2ccc3no[n+]([O-])c3c2)cc1 | – | – | –
– | – | O=S(=O)(/C=C/c1ccc2no[n+]([O-])c2c1)c1ccccc1 (stereo in doubt; 25) | 3.1 | – | IC50 ([6]; j774): 78 µM
1.6 µM | 3.2 µM | [O-][n+]1onc2ccc(/C=C\[S+]([O-])c3ccc(F)cc3)cc21 (stereo unspecified) | – | – | –
– | – | COc1ccc(C(=O)/C=C/c2ccc3no[n+]([O-])c3c2)cc1 (stereo in doubt; 11) | 7.6 | – | IC50 [7]: 4.1 µM; IC50 ([6]; j774): 31 µM; inhibition [13]: 13%
– | – | O=S(=O)(C=Cc1ccc2no[n+]([O-])c2c1)c1ccc(Cl)cc1 | – | – | inhibition [15]: 4%
4.2 µM | 2.8 µM | [O-][n+]1onc2ccc(/C=C\Sc3ccc(Cl)cc3)cc21 | – | – | –
97 µM | – | O=C(/C=C/c1ccc2nonc2c1)c1ccccc1 | 1.1 | 102 µM | –
– | – | [O-][n+]1onc2ccc(/C=C\Sc3ccccc3)cc21 | – | – | IC50 [10]: 4.5 µM; IC50 [1]: 3.8 µM; IC50 [4]: 0.9 µM; inhibition [12]: 22%; inhibition [13]: 30%; inhibition [14]: 11%; Ratio IC50 [16]: 10
– | – | C=CS(=O)(=O)Cc1ccc2no[n+]([O-])c2c1 | – | – | IC50 [1]: 14.6 µM; IC50 [4]: 16.8 µM; Activity [5]: tde; inhibition [15]: 58.5%
– | – | O=S(=O)(/C=C/c1ccc2no[n+]([O-])c2c1)c1ccccc1 (stereo in doubt; 4E) [listing 2 of 2 here] | – | – | inhibition [3]: 25%; Activity [5]: tde
– | – | [O-][n+]1onc2ccc(C=CSc3ccccc3)cc21 | 10 | 30 µM | inhibition [15]: 14.5%
